Data on five compounds can be found in ChEMBL document CHEMBL5360579, “Exploring the anticancer activity and the mechanism of action of pyrrolomycins F obtained by microwave-assisted total synthesis” (Eur J Med Chem, 2023).

The nature of data set [1]: Selectivity index, ratio of IC50 for hTERT-RPE1 cells to IC50 for human HCT-116 cells. The format is toxicity. The following applies: hTERT-RPE1 cells versus HCT-116 cells, read-out: Ratio IC50. An outline of the steps:
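Ratio of the hTERT-RPE-1 MTT IC50 to the IC50 in HCT116 or MCF-7. Each IC50 comes from a 48 h MTT assay (0.078–80 µM, sigmoidal fit), three experiments in triplicate.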

The subject of data set [2] is HCT-116. The data set is described as follows: Induction of morphological changes in human HCT-116 cells assessed as reduction in cell clumps at 0.5 uM incubated for 48 hrs by inverted phase-contrast microscopic analysis. The format is functional, cell-based.
The subject of data set [3] is HCT-116. The data set is described as follows: Induction of cell death in human HCT-116 cells assessed as appearance of neutral pH vacuoles originated from engulfment of extracellular fluid at 0.5 uM incubated for 48 hrs by acridine orange and ethidium bromide staining based fluorescence microscopic analysis. The format is functional. The method in brief: (§1)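 HCT116 on coverslips (5×10^4 cells/well), 24 h attachment, then exposed 48 h to 0.5 µM. PBS-washed and stained a few minutes with a 1:1 mix of acridine orange (100 µg/mL) and ethidium bromide (100 µg/mL). Viewed at once by fluorescence microscopy at 640X, scoring green vs orange nuclei and punctate cytoplasmic staining.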

For data set [4], the system named is MCF7. In words: Induction of morphological changes in human MCF7 cells assessed as development of long elongations from filamentous protrusions resembling filopodia at 1 uM incubated for 48 hrs by inverted phase-contrast microscopic analysis. The format is functional, cell-based.
The subject of data set [5] is HCT-116. In words: Induction of morphological changes in human HCT-116 cells assessed as appearance of filamentous protrusions at 0.5 uM incubated for 48 hrs by inverted phase-contrast microscopic analysis. It counts as functional, cell-based.
Data set [6] concerns HCT-116. The data set is described as follows: Inhibition of epithelial mesenchymal transition in human HCT-116 cells assessed as effect on E-cadherin protein expression at 0.5 uM incubated for 48 hrs by Western blot analysis. The format is functional, cell-based. (In general: Immunoblotting shows a protein as a band on a membrane.)
Data set [7] concerns HCT-116. The data set is described as follows: Induction of morphological changes in human HCT-116 cells assessed as intensive membrane ruffling and blebbing at 0.5 uM incubated for 48 hrs by scanning electron microscopic analysis. It counts as functional, cell-based. The method in brief:
(§2)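 HCT116 on coverslips, treated 48 h at 0.5 µM. Coverslips rinsed in PBS pH 7.4, fixed in 4% glutaraldehyde for 30 min at 4 °C, then imaged by scanning electron microscopy at 5000X and 20000X.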

Data set [8] concerns MCF7. The data set is described as follows: Cytotoxicity against human MCF7 cells assessed as inhibition of cell proliferation incubated for 48 hrs by MTT assay. The format is functional, cell-based. The settings on record: MCF7, 48 h. An outline of the steps: (§3)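 Cells kept in DMEM with 10% heat-inactivated FBS, penicillin/streptomycin, 37 °C, 5% CO2. Plated at 5×10^3 cells/well and left 24 h, then exposed 48 h to 80, 20, 5, 1.25, 0.31 and 0.078 µM (diluted from 5 mM DMSO stocks). MTT added for 2 h at 37 °C, formazan dissolved in DMSO, A570 read. Blank subtracted, viability taken relative to untreated cells. IC50 from a sigmoidal fit of % inhibition vs log concentration. Three experiments, each in triplicate.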
Background: Formazan colour is commonly taken as a measure of viable cells.

Data set [9] concerns HCT-116. The data set is described as follows: Induction of morphological changes in human HCT-116 cells assessed as tunneling nanotubes formation at 0.5 uM incubated for 48 hrs by scanning electron microscopic analysis. It counts as functional, cell-based. The method in brief:
as §2

The nature of data set [10]: Cytotoxicity against hTERT-RPE1 cells assessed as inhibition of cell proliferation incubated for 48 hrs by MTT assay. It counts as toxicity, cell-based, TERT-RPE1. The following applies: human. An outline of the steps: as §3
Data set [11] concerns HCT-116. The data set is described as follows: Induction of morphological changes in human HCT-116 cells assessed as appearance of long and thin filopodia at 0.5 uM incubated for 48 hrs by scanning electron microscopic analysis. The format is functional, cell-based. The method in brief:
as §2

Data set [12] deals with HCT-116. In words: Induction of cell death in human HCT-116 cells assessed as chromatin condensation at 0.5 uM incubated for 48 hrs by acridine orange and ethidium bromide staining based fluorescence microscopic analysis. The format is functional. The method in brief:
as §1

The test system of data set [13] is HCT-116. The data set is described as follows: Induction of morphological changes in human HCT-116 cells assessed as neuronal sprouting at 0.5 uM incubated for 48 hrs by scanning electron microscopic analysis. It counts as functional, cell-based. The method in brief: as §2
In data set [14] the test system is HCT-116. In words: Induction of apoptosis in human HCT-116 cells assessed as nuclear fragmentation at 0.5 uM incubated for 48 hrs by Hoechst 33342 staining based analysis. It counts as functional, cell-based. An outline of the steps: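 HCT116 on coverslips at 5×10^4 cells/well, treated 48 h at 0.5 µM after 24 h attachment. PBS-washed, stained 10 min with Hoechst 33342 (final 1 µg/ml). Nuclei inspected at once by fluorescence microscopy at 640X for chromatin condensation and nuclear fragmentation.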

Data set [15] has as its system HCT-116. The data set is described as follows: Induction of morphological changes in human HCT-116 cells assessed as appearance of elongated fusiform-shaped cells at 0.5 uM incubated for 48 hrs by scanning electron microscopic analysis. It counts as functional, cell-based. The method in brief:
as §2

Data set [16] has as its system HCT-116. In words: Induction of morphological changes in human HCT-116 cells assessed as appearance of flattened cells at 0.5 uM incubated for 48 hrs by scanning electron microscopic analysis. It counts as functional, cell-based. The method in brief: as §2
Data set [17] has as its system HCT-116. The data set is described as follows: Induction of autophagy in human HCT-116 cells assessed as effect on Beclin-1 protein expression at 0.5 uM incubated for 48 hrs by Western blot analysis. The format is functional, cell-based.
The subject of data set [18] is HCT-116. In words: Induction of morphological changes in human HCT-116 cells assessed as leakage and perforation of cell membranes at 0.5 uM incubated for 48 hrs by scanning electron microscopic analysis. It counts as functional, cell-based. The method in brief: as §2
Data set [19] has as its system HCT-116. In words: Induction of morphological changes in human HCT-116 cells assessed as development of long elongations from filamentous protrusions resembling filopodia at 0.5 uM incubated for 48 hrs by inverted phase-contrast microscopic analysis. It counts as functional, cell-based.
Data set [20] concerns HCT-116. The data set is described as follows: Induction of autophagy in human HCT-116 cells assessed as upregulation of Atg-7 protein expression at 0.5 uM incubated for 48 hrs by Western blot analysis. It counts as functional, cell-based.
Data set [21] relates to HCT-116. In words: Induction of autophagy in human HCT-116 cells assessed as upregulation of Beclin-1 protein expression at 0.5 uM incubated for 48 hrs by Western blot analysis. The format is functional, cell-based.
For data set [22], the system named is HCT-116. In words: Induction of autophagy in human HCT-116 cells assessed as upregulation of LC3-II expression at 0.5 uM incubated for 48 hrs by Western blot analysis. It counts as functional, cell-based.
In data set [23] the test system is HCT-116. In words: Induction of autophagy in human HCT-116 cells assessed as downregulation of LC3B-I expression at 0.5 uM incubated for 48 hrs by Western blot analysis. The format is functional, cell-based.

Activity calls are given as the source filed them. The calls are words filed in the database; no cut-off is given here.

For the compound `O=C(c1cc(Br)ccc1O)c1[nH]c(Br)c(Cl)c1Br`, in [1], the selectivity ratio was roughly 100. Further, the result in data set [2], in data set [3], in [4], in [5], in [7] and in data set [9] was Active. Also, the result in data set [11], in data set [13], in data set [15], in data set [16], in data set [17] and in data set [18] was Active. In data set [19], the result was Active. Further, the inhibition entry in [6] was “inactive”. Moreover, the IC50 in data set [8] came out at 0.73 µM. The IC50 at 48 h in data set [10] turned out to be 86.6 µM. Besides, the result in data set [12] and in [14] was inactive.

For `O=C(c1cc(Br)ccc1O)c1[nH]c(Br)c(Br)c1Br`, the selectivity ratio in data set [1] is roughly 100. Further, the result in data set [2], in [3], in data set [4], in [5], in [7] and in data set [9] was Active. The result in data set [11], in data set [13], in data set [15], in data set [16], in data set [17] and in data set [18] was Active. The result in data set [19] was Active. The inhibition entry in [6] was “inactive”. For the same compound, the IC50 in [8] was 0.61 µM. In addition, the half-inhibitory concentration (IC50) at 48 h in [10] worked out at 62.8 µM. Further, the outcome in [12] and in [14] was inactive.

In the case of `O=C(c1cc(Br)cc(Br)c1O)c1[nH]c(Br)c(Br)c1Br`, the result in [2], in data set [3], in data set [4], in [5], in [20] and in [21] was Active. Further, the result in data set [7], in data set [9], in data set [11], in data set [13], in data set [15] and in [16] was Active. Moreover, the result in [18] and in [19] was Active. The inhibition entry in [6] is “inactive”. Moreover, in [8], the IC50 amounted to 1.2 µM. In addition, the IC50 at 48 h in data set [10] is 57.7 µM. Also, the result in data set [12] and in [14] was inactive.

Turning to `O=C(c1cc(Br)ccc1O)c1[nH]c(Cl)c(Cl)c1Br`, the selectivity ratio in data set [1] was roughly 100. Besides, the outcome in data set [2], in data set [3], in [4], in data set [5], in data set [22] and in data set [23] was Active. Moreover, the result in data set [7], in data set [9], in data set [11], in data set [13], in data set [15] and in [16] was Active. Further, the result in data set [17], in [18] and in [19] was Active. Moreover, the inhibition result in data set [6] is “inactive”. Further, the IC50 in data set [8] is 1.21 µM. Besides, in [10], the IC50 at 48 h was 175 µM. Further, the outcome in data set [12] and in data set [14] was inactive.

Regarding `O=C(c1cc(Br)ccc1O)c1[nH]c(Cl)c(Br)c1Br`, the selectivity ratio in data set [1] was roughly 100. The result in data set [2], in data set [3], in data set [4], in data set [5], in data set [22] and in data set [23] was Active. Also, the outcome in data set [7], in data set [9], in data set [11], in [13], in data set [15] and in data set [16] was Active. The outcome in [17], in [18] and in data set [19] was Active. Besides, in data set [6], the inhibition entry is “inactive”. The IC50 in data set [8] stood at 0.65 µM. Further, in data set [10], the IC50 at 48 h stood at 61.5 µM. Also, the outcome in [12] and in data set [14] was inactive.

The term IC50 denotes the point on the concentration scale where inhibition reaches its midpoint.
